High-throughput results (PubChem BioAssay)
APP 5'UTR act = APP 5'UTR luciferase reporter activation. 1% of 190,000 active. SH-SY5Y APP 5'UTR luciferase reporter, luminescence; zero percent = DMSO vehicle wells. activation, % at 2 µM;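 active means activation above a set limit, based on mean plus 3 SD of controls, cut at about 140% in these data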
Mdm2 ligase inh = blocks human Mdm2 ubiquitin ligase activity; 0.11% of 210,000 active; cell-based MDM2 ubiquitination luciferase reporter, 2 h; 0 = plate control, 100 = twice control, blank-subtracted; Q00987; signal enhancement, % at 5 µM;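 active means signal enhancement of 30% or more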;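 further: luminescence tracks abundance of the self-degrading MDM2-luciferase fusion protein; higher signal means inhibition of MDM2 E3 ligase activity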
Target sequence (Q00987 whole entry, looked up, the tested form may be a part): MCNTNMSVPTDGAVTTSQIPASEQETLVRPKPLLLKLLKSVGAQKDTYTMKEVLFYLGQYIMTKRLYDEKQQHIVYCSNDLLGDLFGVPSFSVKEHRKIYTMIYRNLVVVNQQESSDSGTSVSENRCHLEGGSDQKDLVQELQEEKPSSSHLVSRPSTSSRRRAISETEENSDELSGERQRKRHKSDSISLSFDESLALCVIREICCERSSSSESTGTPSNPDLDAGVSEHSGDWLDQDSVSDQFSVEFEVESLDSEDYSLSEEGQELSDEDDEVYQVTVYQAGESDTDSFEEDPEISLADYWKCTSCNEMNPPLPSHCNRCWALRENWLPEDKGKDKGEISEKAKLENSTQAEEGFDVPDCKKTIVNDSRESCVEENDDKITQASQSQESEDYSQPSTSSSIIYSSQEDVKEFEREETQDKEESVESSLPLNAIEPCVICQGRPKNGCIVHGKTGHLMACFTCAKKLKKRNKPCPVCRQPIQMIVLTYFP
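System: stable MDM2–luciferase fusion reporter cells / Input: 2000 cells seeded into each well / Schedule: 4 h settle plus 2 h compound, 37 °C / Compound: single-point 5 µM / Buffer or medium: cells held in DMEM / Benchmarks: control and blank well means / Evaluation: percent signal gain over controls, blank-subtracted / Measured by: luciferase luminescence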
STAT1 act = activators of IFN-gamma induced STAT1 signaling; activation (% of control), % at 5.5 µM; AID 932; NIH 3T3 STAT1-luciferase reporter, luminescence; 100% = IFN-gamma alone, no compound; 2.6% of 200,000 active;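 active means activation above the screen-wide mean activation plus 3 SD, cut at about 130% in these data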;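 further: raw ratio to IFN-gamma control signal so 100% means no change and 0% no light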
NF-kB expr up = raises NF-kB expression in human neuronal cells; fold change at 12.5 µM; NF-kB reporter expression; active compounds read high; 1.6% of 190,000 active; in the data active means fold change above about 3.3
p97 inhibitor = blocks human p97 ATPase activity. P55072. recombinant p97 ATPase, Kinase-Glo ATP luminescence, 3 h. inhibition, % at 8 µM. 0.42% of 220,000 active. AID 1481; in the data active means inhibition above about 15%;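 further: 0% = DMSO vehicle and 100% = wells lacking enzyme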
Wee1 degr inh = human Wee1 degradation inhibition, primary screen | HeLa Luc-Wee1K328M stability, luciferase luminescence; 100% = proteasome inhibitor MG132 effect | AID 1321 | 1.2% of 220,000 active | reporter increase, % at 5 µM | P30291;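 active means activation above the mean of all tested compounds plus 3 SD, set per screening run, cut at about 8.8% in these data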;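 further: cells exposed to compound for 20 h before luminescence read; 0% = DMSO alone and 100% = MG132 at 30 µM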
Starred values were filed as active, the others as inactive; / = no result shown. Sampled rows, rich in hits. Any-hit rate of the full collection: about 4.6%.

SMILES	APP 5'UTR act	Mdm2 ligase inh	STAT1 act	NF-kB expr up	p97 inhibitor	Wee1 degr inh
COC(=O)c1cc(NC(=O)/C=C/c2ccccc2)ccc1O	56	-3	133*	2	5	-4
Cc1ccc(C)c(/C=C(\C(=O)O)c2ccc(S(=O)(=O)N3CCCCC3)s2)c1	-8	-3	94	1.1	2	-2
Cc1cc(NC(=O)c2ccccc2Cl)no1	47	-2	123	1.8	2	3
Cc1c(Cl)cccc1N(Cc1ccc(C(=O)O)cc1)S(=O)(=O)c1ccccc1	10	-2	89	1.3	0	0
CCc1cc2cc3c(cc2nc1SCC(=O)Nc1nnc(C)s1)OCCO3	0	0	100	0.94	-3	0
COc1ccc(NC(=S)NC(=O)c2ccc(Br)o2)cc1	32	-13	147*	2.7	-3	1
CCCC(C(=O)NC(C)(C)C)N(CC1CCCO1)C(=O)c1snc(C(N)=O)c1N (stereo not drawn)	-5	-6	98	1.1	7	9.4*
Cc1nn(C)c(Oc2cccc(C(F)(F)F)c2)c1C=O	11	-3	98	1.3	1	-2
COc1ccc(CCN(C)C(=O)C2CCN(Cc3cccc(OC)c3OC)CC2)cc1OC	22	2	101	1.1	5	-3
Cn1nc(C(F)(F)F)c(-c2cccc(C(F)(F)F)c2)c1NC(=O)Nc1ccc(F)cc1	/	-11	/	/	-2	0
O=C(CSC1=NNC(c2ccccn2)S1)Nc1ccc(C(F)(F)F)cc1 (stereo not drawn)	/	37*	/	/	0	0
COc1cc([C@@H]2c3cc4c(cc3[C@H](O)[C@H]3COC(=O)[C@H]23)OCO4)cc(OC)c1OC	-94	/	113	3.9*	2	5
N#Cc1ccccc1NC(=O)CSC1=Nc2ccccc2C2CC=NN12 (stereo not drawn)	-3	-8	100	1	9	9.4*
Cc1ccc(Nc2nc(-c3ccccc3)c(CC(=O)O)s2)cc1	53	0	131*	1.3	-1	-1
COc1ccccc1C(=O)C1CCCN(C(=O)CSc2ccccn2)C1 (stereo not drawn)	6	-9	98	0.87	0	10*
Cc1cc(C)c2c(N)c(C(=O)N/N=C/c3cccnc3)sc2n1	/	0	/	/	11	9.5*
COC(=O)COc1cccc(NC(=O)c2ccc(C)cc2)c1	-5	4	75	1.3	-11	2
CSc1ccccc1NC(=O)c1cc2ncc(Br)cn2n1	73	-1	142*	1.5	-5	-3
Fc1cc(F)c2nc(N3CCCC3)sc2c1	65	-21	131*	1.4	0	-1
COc1ccc(NC(=O)/C(C#N)=C\c2ccc(OCc3ccc(C(=O)O)cc3)c(OC)c2)cc1	-1	30*	104	1.1	8	-2
CCN(CC)S(=O)(=O)c1ccc(N=Nc2c(C)[nH]n(C(N)=S)c2=O)cc1	22	-10	116	1.7	-1	6
Cc1[nH]n(-c2ccc([N+](=O)[O-])cc2)c(=O)c1C=NCC1CCCO1 (stereo not drawn)	7	1	135*	2	-11	0
CCN1CCCc2cc(CN(CCN3CCOCC3)C(=S)Nc3cccc(Cl)c3)ccc21	7	-7	98	8.1*	-4	5
COc1ccc(/C=C2\SC(=N)N(c3nccs3)C2=O)cc1OC	-22	-6	97	1.2	3	-3
Cn1cc(C(=O)Nc2ccc(Cl)cc2)c(C(F)(F)F)n1	-4	-16	91	0.94	7	-1
SMILES	APP 5'UTR act	Mdm2 ligase inh	STAT1 act	NF-kB expr up	p97 inhibitor	Wee1 degr inh
CC(C)C(=O)Nc1nc2c(c(=O)[nH]1)CCCC2	-4	-10	96	0.99	5	-3
c1ccc(-c2cn3c(n2)-c2ccccc2C3)cc1	152*	-47	115	3.9*	-35	1
CCOC(=O)c1c(C)[nH]c(C(=O)Nc2ccc3c(c2)OCO3)c1C	164*	-3	141*	7.8*	-5	0
O=C(Nc1nc(-c2ccc(Cl)cc2)cs1)C1CCCO1 (stereo not drawn)	36	-13	131*	2.5	-2	5
O=C(CSc1ccc2ccccc2n1)c1ccc2c(c1)OCO2	44	-10	134*	1.2	-4	1
COc1cc(SSc2cc(OC)cc([N+](=O)[O-])c2N)c(N)c([N+](=O)[O-])c1	/	-8	/	/	-6	-1
CC1CCN(Cc2nc(-c3ccccc3)no2)CC1	75	-23	142*	3.4*	-1	4
